Activity calls are given as the source filed them. The calls are words filed in the database; no cut-off is given here.
What was measured:
Mus musculus [1] = organism: Mus musculus; experiment: Immunostimulation activity in BALB/c mouse assessed as stimulation of peritoneal macrophages measured […] post compound injection; assay type: functional, organism-based
Method in brief: (§1)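 Mice were injected with oligosaccharides 1 or 4 days before. Peritoneal macrophages (1 × 10^7, in RPMI-1640 with 5% FCS) were incubated with HEMA particles, Giemsa-stained and differentially counted; cells with ≥3 particles were scored positive. Peripheral blood was scored the same way, using one heparinised drop from the orbital plexus. Mean of three experiments ± SD.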

Mus musculus [2] = organism: Mus musculus; experiment: Immunostimulation activity in BALB/c mouse assessed as stimulation of […] neutrophils measured […] post compound injection; assay type: functional, organism-based; method in brief: as §1
Mus musculus [3] = organism: Mus musculus; experiment: Immunostimulation activity in BALB/c mouse assessed as stimulation of monocytes measured […] post compound injection; assay type: functional, organism-based; method in brief: as §1
Mus musculus [4] = organism: Mus musculus; experiment: Immunostimulation activity in BALB/c mouse assessed as production of IL-2 in splenocytes measured 1 to 3 days post compound injection; assay type: functional, organism-based
Method in brief: (§2)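 Purified spleen cells (2 × 10^6/mL in RPMI 1640 with 5% FCS) were cultured for 72 h at 37 °C, 5% CO2; 1 μg Concanavalin A was added to positive-control wells. Supernatants were filtered at 0.45 μm and IL-2 was measured by mouse IL-2 ELISA kit. Mean of three experiments ± SD; PBS-injected mice served as controls.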

Mus musculus [5] = experiment: Immunostimulation activity in BALB/c mouse assessed as production of […] in peripheral blood at 100 ug, ip by EIA; assay type: functional, organism-based
Method in brief: (§3)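 BALB/c mice received 100 μg oligosaccharide i.p., or PBS. Mice were sacrificed at intervals and serum was stored at −80 °C for ≤1 week. IL-1β and TNF-α were measured by ELISA at 450 nm with 570 nm correction, against a standard curve run with each assay (linear regression). Mean of three experiments ± SD.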

Mus musculus [6] = experiment: Immunostimulation activity in BALB/c mouse assessed as production of TNF-alpha in peripheral blood at 100 ug, ip by EIA; assay type: functional, organism-based; method in brief: as §3
Mus musculus [7] = experiment: Immunostimulation activity in BALB/c mouse assessed as production of IL-2 in conA-stimulated splenocytes at 100 ug, ip by EIA; assay type: functional, organism-based; method in brief: as §2
[8] = Downregulation of NF-kappaB expression in human Detroit 573 cells at by RT-PCR analysis; assay type: ADME, cell-based
Method in brief: (§4)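 Total RNA was Trizol-extracted from control and treated cells (ZR-75-1 or Detroit 573; 10% heat-inactivated FCS, 37 °C, 5% CO2). 200 ng was taken through one-step RT-PCR: 30 min at 50 °C, 2 min at 95 °C, then 25 cycles with gene-specific annealing and extension. Products were run on 1.0% agarose, normalised to β-actin and quantified by densitometry. Three independent experiments, Student's t test.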

ZR-75-1 [9] = experiment: Upregulation of NF-kappaB expression in human ZR-75-1 cells at by RT-PCR analysis; assay type: functional, cell-based; method in brief: as §4
[10] = Upregulation of PKC expression in human Detroit 573 cells at by RT-PCR analysis; assay type: ADME, cell-based; method in brief: as §4
ZR-75-1 [11] = experiment: Upregulation of PKC expression in human ZR-75-1 cells at by RT-PCR analysis; assay type: functional, cell-based; method in brief: as §4
[12] = Downregulation of CDC25 expression in human Detroit 573 cells at by RT-PCR analysis; assay type: ADME, cell-based; method in brief: as §4
ZR-75-1 [13] = experiment: Effect on CDC25 expression in human ZR-75-1 cells at by RT-PCR analysis; assay type: functional, cell-based; method in brief: as §4
Mus musculus [14] = organism: Mus musculus; experiment: Immunostimulation activity in BALB/c mouse assessed as stimulation of peritoneal macrophages measured […] in presence of polymyxin B; assay type: functional, organism-based
Method in brief: (§5)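 This is the HEMA-particle phagocytosis assay repeated with 10 μg/mL polymyxin B added to the samples. Peritoneal cells (1 × 10^7, RPMI-1640 with 5% FCS) and heparinised orbital-plexus blood were taken from mice injected with oligosaccharides 1 or 4 days before. Cells were Giemsa-stained, and those carrying ≥3 particles were scored positive.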

Mus musculus [15] = organism: Mus musculus; experiment: Immunostimulation activity in BALB/c mouse assessed as stimulation of […] neutrophils measured […] in presence of polymyxin B; assay type: functional, organism-based; method in brief: as §5
Mus musculus [16] = organism: Mus musculus; experiment: Immunostimulation activity in BALB/c mouse assessed as stimulation of monocytes measured […] post compound injection in presence of polymyxin B; assay type: functional, organism-based; method in brief: as §5
Mus musculus [17] = organism: Mus musculus; experiment: Immunostimulation activity in BALB/c mouse assessed as influx of peritoneal macrophages measured 1 to 3 days post compound injection; assay type: functional, organism-based
ZR-75-1 [18] = experiment: Downregulation of CDC42 expression in human ZR-75-1 cells at by RT-PCR analysis; assay type: functional, cell-based; method in brief: as §4
[19] = Upregulation of CDC42 expression in human Detroit 573 cells at by RT-PCR analysis; assay type: ADME, cell-based; method in brief: as §4

| SMILES | Activity (Mus musculus [1]) | Activity (Mus musculus [2]) | Activity (Mus musculus [3]) | Activity (Mus musculus [4]) | Activity (Mus musculus [5]) | Activity (Mus musculus [6]) | Activity (Mus musculus [7]) | Activity [8] | Activity (ZR-75-1 [9]) | Activity [10] | Activity (ZR-75-1 [11]) | Activity [12] | Activity (ZR-75-1 [13]) | Activity (Mus musculus [14]) | Activity (Mus musculus [15]) | Activity (Mus musculus [16]) | Activity (Mus musculus [17]) | Activity (ZR-75-1 [18]) | Activity [19] |
| --- | --- | --- | --- | --- | --- | --- | --- | --- | --- | --- | --- | --- | --- | --- | --- | --- | --- | --- | --- |
| OC[C@H]1O[C@@H](O[C@@H]2[C@@H](O)[C@H](S[C@@H]3[C@@H](O)[C@H](O)O[C@H](CO)[C@H]3O)O[C@H](CO)[C@H]2O)[C@H](O)[C@@H](O)[C@@H]1O | Active | Active | Active | Active | Active | Active | Active | Non-toxic | Active | Toxic | Active | Non-toxic | inactive | Active | Active | Active | Active | – | – |
| OC[C@H]1O[C@@H](O[C@@H]2[C@@H](O)[C@H](O[C@@H]3[C@@H](O)[C@H](S[C@H]4[C@H](O)[C@@H](CO)OC(O)[C@@H]4O)O[C@H](CO)[C@H]3O)O[C@H](CO)[C@H]2O)[C@H](O)[C@@H](O)[C@@H]1O (stereo partly specified) | Active | Active | Active | Active | Active | Active | Active | Non-toxic | – | Toxic | Active | Non-toxic | inactive | Active | Active | Active | Active | Active | – |
| OC[C@H]1O[C@@H](S[C@@H]2[C@@H](O)[C@H](S[C@H]3[C@H](O)[C@@H](CO)OC(O)[C@@H]3O)O[C@H](CO)[C@H]2O)[C@H](O)[C@@H](O)[C@@H]1O (stereo partly specified) | Active | Active | Active | – | – | – | – | – | – | Toxic | Active | Non-toxic | inactive | Active | Active | Active | Active | – | Non-toxic |
| OC[C@H]1O[C@@H](O[C@@H]2[C@@H](O)[C@H](S[C@@H]3[C@@H](O)[C@H](S[C@H]4[C@H](O)[C@@H](CO)OC(O)[C@@H]4O)O[C@H](CO)[C@H]3O)O[C@H](CO)[C@H]2O)[C@H](O)[C@@H](O)[C@@H]1O (stereo partly specified) | Active | Active | Active | Active | Active | Active | Active | Toxic | – | Toxic | Active | – | – | Active | Active | Active | Active | – | Non-toxic |

From ChEMBL document CHEMBL3352606, “Oligo-β-(1 → 3)-glucans: impact of thio-bridges on immunostimulating activities and the development of cancer stem cells” (J Med Chem, 2014)
